Experimental findings from ChEMBL document CHEMBL1765076, “17,20-Lyase inhibitors. Part 3: Design, synthesis, and structure-activity relationships of biphenylylmethylimidazole derivatives as novel 17,20-lyase inhibitors” (Bioorg Med Chem, 2011) are described below.

Structures are written as SMILES.

Test [1] deals with Cynomolgus monkey. Briefly: Antiandrogenic activity in cynomolgus monkey assessed as serum testosterone level at 3 mg/kg, po after 5 hrs (reference value: 98 +/- 33%). The format is functional, Macaca fascicularis.
Test [2] deals with Cynomolgus monkey. Nature of the test: Antiandrogenic activity in cynomolgus monkey assessed as serum DHEA level at 3 mg/kg, po after 2 hrs (reference value: 116 +/- 95%). The format is functional, Macaca fascicularis.
Test [3] has as its system Cynomolgus monkey. Nature of the test: Antiandrogenic activity in cynomolgus monkey assessed as serum DHEA level at 3 mg/kg, po after 5 hrs (reference value: 148 +/- 53%). The format is functional, Macaca fascicularis.
For test [4], the target named is T1, Steroid 17-alpha-hydroxylase/17,20 lyase (Rattus norvegicus, UniProt P11715).
T1 sequence (P11715 whole entry): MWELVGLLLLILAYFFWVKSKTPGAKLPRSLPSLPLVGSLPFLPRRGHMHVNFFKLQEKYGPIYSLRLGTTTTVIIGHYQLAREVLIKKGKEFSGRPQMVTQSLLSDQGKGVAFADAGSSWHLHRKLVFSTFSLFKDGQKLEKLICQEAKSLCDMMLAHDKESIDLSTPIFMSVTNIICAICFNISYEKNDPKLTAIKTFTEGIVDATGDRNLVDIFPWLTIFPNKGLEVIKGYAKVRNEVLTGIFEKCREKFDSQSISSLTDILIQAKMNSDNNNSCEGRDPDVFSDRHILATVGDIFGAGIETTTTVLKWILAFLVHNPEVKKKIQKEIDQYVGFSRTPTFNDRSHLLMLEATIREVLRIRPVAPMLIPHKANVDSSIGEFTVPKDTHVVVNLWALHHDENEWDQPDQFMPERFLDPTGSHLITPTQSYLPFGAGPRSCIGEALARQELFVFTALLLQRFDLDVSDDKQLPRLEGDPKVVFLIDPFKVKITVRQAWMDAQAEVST
Nature of the test: Inhibition of 17,20 lyase activity in Sprague-Dawley rat testicular microsomes. Also on record: species or system Testis. The method, boiled down: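 Testicular microsomes came from 13-week-old male SD rats, prepared by homogenisation and centrifugation. Reactions contained 75 mM phosphate (pH 7.4), 7 µg microsomal protein, 10 nM [1,2-3H]-17α-hydroxyprogesterone, 5 mM NADPH and 1–1000 nM compound (final concentrations; DMF stocks diluted in water). Incubation was 15 min at 37 °C, stopped with ethyl acetate. IC50 is the concentration halving product formation.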

Test [5] has as its target T2, Steroid 17-alpha-hydroxylase/17,20 lyase (Homo sapiens, UniProt P05093).
T2 sequence (P05093 whole entry): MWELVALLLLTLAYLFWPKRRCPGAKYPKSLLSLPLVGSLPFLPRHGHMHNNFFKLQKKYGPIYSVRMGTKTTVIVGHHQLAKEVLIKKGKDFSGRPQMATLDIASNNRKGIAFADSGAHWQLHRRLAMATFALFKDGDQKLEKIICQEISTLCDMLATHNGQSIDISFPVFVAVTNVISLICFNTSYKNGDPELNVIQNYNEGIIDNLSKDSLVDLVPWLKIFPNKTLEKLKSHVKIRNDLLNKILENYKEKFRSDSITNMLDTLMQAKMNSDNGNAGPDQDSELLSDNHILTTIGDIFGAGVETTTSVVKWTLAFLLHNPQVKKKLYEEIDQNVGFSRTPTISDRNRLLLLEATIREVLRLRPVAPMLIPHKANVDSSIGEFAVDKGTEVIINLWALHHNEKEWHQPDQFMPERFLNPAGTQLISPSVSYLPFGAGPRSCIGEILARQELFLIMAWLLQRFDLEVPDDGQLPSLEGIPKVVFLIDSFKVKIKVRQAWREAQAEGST
Briefly: Inhibition of human 17,20 lyase activity.

Test [6] has as its system Cynomolgus monkey. Nature of the test: Antiandrogenic activity in cynomolgus monkey assessed as serum testosterone level at 3 mg/kg, po after 2 hrs (reference value: 110 +/- 29%). Type of test: functional, Macaca fascicularis.
In a further test the target is Cytochrome P450 3A4 (Homo sapiens, UniProt P08684). Briefly: Inhibition of human CYP3A4 after 30 mins. Type of test: ADME.
Sequence of Cytochrome P450 3A4 (P08684 whole entry): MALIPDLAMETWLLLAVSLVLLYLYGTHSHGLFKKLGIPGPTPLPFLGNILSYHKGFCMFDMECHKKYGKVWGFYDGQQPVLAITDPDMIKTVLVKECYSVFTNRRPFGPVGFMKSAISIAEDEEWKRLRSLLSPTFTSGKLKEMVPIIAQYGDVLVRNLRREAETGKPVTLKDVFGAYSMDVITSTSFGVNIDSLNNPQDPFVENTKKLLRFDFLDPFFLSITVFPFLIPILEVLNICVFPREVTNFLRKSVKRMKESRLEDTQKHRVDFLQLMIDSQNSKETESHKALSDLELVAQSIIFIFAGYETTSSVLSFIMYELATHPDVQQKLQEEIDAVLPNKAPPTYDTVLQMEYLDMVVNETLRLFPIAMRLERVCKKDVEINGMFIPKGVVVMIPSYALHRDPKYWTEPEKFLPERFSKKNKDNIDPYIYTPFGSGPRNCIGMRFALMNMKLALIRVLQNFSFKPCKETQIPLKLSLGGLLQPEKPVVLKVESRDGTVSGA
For the next test, the species on record is Homo sapiens. Briefly: Ratio of IC50 for human CYP3A4 to IC50 for human 17,20-lyase.

Take `CC(=O)Nc1cccc(-c2ccc([C@](O)(c3c[nH]cn3)C(C)C)cc2)c1`: the Activity came out at 23% with Cynomolgus monkey [1], 23% with Cynomolgus monkey [2], 13% in the test on Cynomolgus monkey [3] and 52% in the test on Cynomolgus monkey [6]. The IC50 (in general, the point on the concentration scale where inhibition reaches its midpoint) is 14 nM in test [4] and 26 nM in test [5].

For the compound `CC(=O)Nc1cccc(-c2ccc([C@@](O)(c3c[nH]cn3)C(C)C)cc2)c1`, the IC50 in test [4] came to 770 nM; in test [5] it was 340 nM.

With `CC(=O)Nc1cccc(-c2ccc([C@](O)(c3cnc[nH]3)C(C)C)cc2)n1`, the IC50 in test [4] was 33 nM; in test [5], 26 nM; on Cytochrome P450 3A4, > 10000 nM.

Take `CC(=O)Nc1cccc(-c2ccc([C@@](O)(c3cnc[nH]3)C(C)C)cc2)n1`: the IC50 in test [4] was > 1000 nM; in test [5], 92 nM; on Cytochrome P450 3A4 it was > 10000 nM.

Regarding `CC[C@](O)(c1ccc(-c2cccc(NC(C)=O)c2)cc1)c1c[nH]cn1`, the IC50 in test [4] is 19 nM; in test [5] it was 22 nM; at Cytochrome P450 3A4 it was > 10000 nM. In the test listed under Homo sapiens, the Ratio IC50 is > 300.

As for `CC[C@@](O)(c1ccc(-c2cccc(NC(C)=O)c2)cc1)c1c[nH]cn1`, the IC50 was 450 nM in test [4], 240 nM in test [5] and > 10000 nM against Cytochrome P450 3A4.

Consider `CC(=O)Nc1cccc(-c2ccc([C@](O)(c3c[nH]cn3)C(C)C)cc2)n1`, for which the Ratio IC50 in the test listed under Homo sapiens was > 300.

In the case of `COc1ccc(-c2cccc(C(O)(c3c[nH]cn3)C(C)C)c2)cc1` (racemic), the half-inhibitory concentration (IC50) in test [5] turned out to be 130 nM; at Cytochrome P450 3A4, 2000 nM. Moreover, the Ratio IC50 in the test listed under Homo sapiens came to 15.

For the compound `CC(C)C(O)(c1cccc(-c2ccc(F)cc2)c1)c1c[nH]cn1` (racemic), the IC50 in test [5] worked out at 19 nM; on Cytochrome P450 3A4, 2100 nM. For the same compound, the Ratio IC50 in the test filed under Homo sapiens is 111.

`CC(C)C(O)(c1cccc(-c2ccc(Cl)cc2)c1)c1c[nH]cn1` (racemic): the IC50 amounted to 19 nM in test [4], 49 nM in test [5] and 2400 nM against Cytochrome P450 3A4. In addition, in the test filed under Homo sapiens, the Ratio IC50 was found to be 49.

Regarding `CC(C)C(O)(c1ccc(-c2ccccc2)cc1)c1c[nH]cn1` (racemic), the half-inhibitory concentration (IC50) in test [4] was found to be 33 nM; in test [5], 33 nM; at Cytochrome P450 3A4 it was 3700 nM. The Ratio IC50 in the test listed under Homo sapiens is 112.

`COc1ccc(-c2ccc(C(O)(c3c[nH]cn3)C(C)C)cc2)cc1` (racemic): the IC50 in test [4] came out at 120 nM; in test [5], 54 nM; at Cytochrome P450 3A4, 4900 nM. Moreover, the Ratio IC50 in the test filed under Homo sapiens was 91.

As for `CC(C)C(O)(c1ccc(-c2ccc(F)cc2)cc1)c1c[nH]cn1` (racemic), the IC50 in test [5] was found to be 27 nM; on Cytochrome P450 3A4, 5300 nM. Moreover, the Ratio IC50 in the test filed under Homo sapiens came out at 196.

For `CC(C)C(O)(c1ccc(-c2ccc(Cl)cc2)cc1)c1c[nH]cn1` (racemic), the half-inhibitory concentration (IC50) in test [4] was determined as 29 nM; in test [5], 28 nM; at Cytochrome P450 3A4, 7600 nM. Moreover, the Ratio IC50 in the test filed under Homo sapiens worked out at 271.

Regarding `CC(=O)Nc1cccc(-c2ccc(C(O)(c3c[nH]cn3)C(C)C)cc2)c1` (racemic), the IC50 in test [4] is 17 nM; in test [5], 24 nM.

As for `CC(=O)Nc1ccc(-c2ccc(C(O)(c3c[nH]cn3)C(C)C)cc2)cc1` (racemic), the IC50 turned out to be 24 nM in test [4], 120 nM in test [5] and 1000 nM against Cytochrome P450 3A4.

With `CNC(=O)c1cccc(-c2ccc(C(O)(c3c[nH]cn3)C(C)C)cc2)c1` (racemic), the values for the IC50 (in test [4]; in test [5]; on Cytochrome P450 3A4) were 49 nM, 44 nM and 8100 nM, respectively.

For the compound `CNS(=O)(=O)c1cccc(-c2ccc(C(O)(c3cnc[nH]3)C(C)C)cc2)c1` (racemic), the IC50 in test [4] was found to be 71 nM; in test [5], 160 nM; against Cytochrome P450 3A4, 3300 nM.

On to `CNC(=O)Nc1cccc(-c2ccc(C(O)(c3c[nH]cn3)C(C)C)cc2)c1` (racemic), for which the figures for the IC50 (in test [4]; in test [5]; against Cytochrome P450 3A4) were 24 nM, 21 nM and 5500 nM, respectively.

Take `CC(C)C(O)(c1ccc(-c2ccccn2)cc1)c1c[nH]cn1` (racemic): the IC50 stood at 210 nM in test [4], 150 nM in test [5] and 5200 nM against Cytochrome P450 3A4.

In the case of `CC(=O)Nc1cccc(-c2ccc(C(O)(c3c[nH]cn3)C(C)C)cc2)n1` (racemic), the IC50 is 53 nM in test [4], 36 nM in test [5] and > 10000 nM at Cytochrome P450 3A4.

With `CC(=O)Nc1cccc(-c2ccc(C(C)(O)c3c[nH]cn3)cc2)c1` (racemic), the IC50 in test [4] is 62 nM; in test [5], 38 nM; on Cytochrome P450 3A4 it was > 10000 nM.

On to `CCC(O)(c1ccc(-c2cccc(NC(C)=O)c2)cc1)c1c[nH]cn1` (racemic), for which the figures for the IC50 (in test [4]; in test [5]; against Cytochrome P450 3A4) were 25 nM, 40 nM and > 10000 nM, respectively.

Regarding `CC(=O)Nc1cccc(-c2ccc(C(O)(c3c[nH]cn3)C3CC3)cc2)c1` (racemic), the figures for the IC50 (in test [4]; in test [5]; against Cytochrome P450 3A4) were 81 nM, 45 nM and 5500 nM, respectively.

Turning to `CC(=O)Nc1cccc(-c2ccc(C(O)c3cnc[nH]3)cc2)c1` (racemic), the values for the IC50 (in test [4]; in test [5]; at Cytochrome P450 3A4) were 320 nM, 77 nM and > 10000 nM, respectively.

`COc1ccc2cc(C(O)(c3c[nH]cn3)C(C)C)ccc2c1` (racemic): the IC50 on Cytochrome P450 3A4 was < 1000 nM.
